Screening data (PubChem)
Most compounds without a hit are left out; they make up all but 1.9% or so of the library.
LEDGF integ inh: blocks HIV-1 LEDGF/p75-dependent DNA integration; inhibition, % at 3.7 µM; TR-FRET IN-LEDGF/p75 DNA integration, Eu/Cy5; actives 0.64% (n = 370,000);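 active means inhibition above the screen-wide mean plus 3 SD, cut at about 13% in these data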;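 further: signal is the Cy5 over europium emission ratio at 671 and 618 nm; 0% = plate median of compound wells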
MBD2 DNA inh: inhibitors of human MBD2 binding to methylated oligonucleotide. Q9UBB5. TR-FRET. inhibition, % at 4.4 µM. actives 0.31% (n = 370,000); in the data active means inhibition above about 13%
TDP2 absorb: blocks human TDP2 phosphodiesterase activity | O95551 | recombinant TDP2, T5PNP hydrolysis, p-nitrophenol absorbance 415 nm | inhibition, % at 12.8 µM | actives 0.34% (n = 370,000) | AID 720702;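 active means inhibition above the mean of all tested compounds plus 3 SD, set per campaign, cut at about 25% in these data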;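 further: 0% = DMSO with enzyme and 100% = buffer with substrate but no TDP2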
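Test system: Human TDP2 enzyme | Reagent: 5 mM T5PNP | Compound dosing: 12.8 µM single point, 1% DMSO | Incubation: Enzyme reaction with compound for 2 h at 37 °C | Technique: p-Nitrophenol epi absorbance | Read-out: % inhibition relative to enzyme-containing and enzyme-free wells | Benchmarks: High control without enzyme, low control DMSO plus TDP2 | Replicates: Singlicate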
NSD2 HMT inh: inhibitors of human histone methyltransferase NSD2; NSD2 peptide methylation, AlphaScreen, 120 min; inhibition, % at 12.5 µM; actives 0.54% (n = 310,000); AID 743445; in the data active means inhibition above about 50%
CASP6 VEID inh: caspase-6 (human) enzyme inhibition | inhibition, % at 12.5 µM | actives 0.53% (n = 350,000) | P55212 | purified caspase-6, Z-VEID-R110 cleavage fluorescence | AID 686996;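 active means mean inhibition across replicates at least about 35%, with every replicate also reaching that limit, limit read from the data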;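 further: 0% = median of neutral control wells and 100% = no fluorescence left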
UHRF1 binding: UHRF1 methyl-DNA binding inhibition. Q96T88. UHRF1 binding to methylated oligo, TR-FRET. inhibition, % at 4.4 µM. actives 0.75% (n = 370,000). AID 687016; in the data active means inhibition above about 21%;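 further: UHRF1 SRA domain binding a hemimethylated CpG hairpin DNA probe; 0% = median of test compound wells and 100% = reference inhibitor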
Target sequence (Q96T88 whole entry, looked up, the tested form may be a part): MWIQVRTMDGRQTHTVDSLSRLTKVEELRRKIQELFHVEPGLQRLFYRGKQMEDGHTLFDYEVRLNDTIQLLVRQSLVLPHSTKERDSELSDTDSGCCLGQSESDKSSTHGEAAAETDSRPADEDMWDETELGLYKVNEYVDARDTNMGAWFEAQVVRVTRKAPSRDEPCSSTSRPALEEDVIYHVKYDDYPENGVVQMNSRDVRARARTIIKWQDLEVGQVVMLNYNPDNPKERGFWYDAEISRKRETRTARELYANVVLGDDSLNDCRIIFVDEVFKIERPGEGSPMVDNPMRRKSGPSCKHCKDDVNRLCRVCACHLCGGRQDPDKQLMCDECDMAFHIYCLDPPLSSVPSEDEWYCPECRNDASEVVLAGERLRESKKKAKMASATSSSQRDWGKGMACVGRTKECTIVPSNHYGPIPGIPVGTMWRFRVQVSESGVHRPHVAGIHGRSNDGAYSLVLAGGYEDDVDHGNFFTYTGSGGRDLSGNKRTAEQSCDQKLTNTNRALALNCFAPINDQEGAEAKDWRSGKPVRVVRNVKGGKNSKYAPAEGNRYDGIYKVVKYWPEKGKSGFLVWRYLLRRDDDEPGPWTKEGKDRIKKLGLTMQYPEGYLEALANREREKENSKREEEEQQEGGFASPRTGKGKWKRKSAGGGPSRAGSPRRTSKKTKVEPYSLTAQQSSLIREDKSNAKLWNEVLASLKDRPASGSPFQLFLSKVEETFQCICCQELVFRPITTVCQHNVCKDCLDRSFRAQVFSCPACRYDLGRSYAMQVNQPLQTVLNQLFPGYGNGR
Starred values were filed as active, the others as inactive; x = no result given; ! = not active in a repeat.

SMILES	LEDGF integ inh	MBD2 DNA inh	TDP2 absorb	NSD2 HMT inh	CASP6 VEID inh	UHRF1 binding
Cn1c(SCC(=O)NC2CCCCC2)nnc1-c1ccccn1	2	-4	-10	-2	39*	1
CCC(=O)N(Cc1cc(=O)[nH]c2ccccc12)c1ccccc1C	0	2	1	-3	1	38*
O=C(Nc1cccc(NC(=O)c2ccccc2Cl)c1)c1ccc(F)cc1	-1	0	-9	2	-3	27*
COc1ccccc1-c1ccc(SCc2ccccc2)nn1	1	0	2	-2	0	-1
CCC(=O)c1ccc(OCc2cn(CC(=O)c3ccc(O)cc3)nn2)cc1	7	8	1	x	7	22*
CCC(=O)N1C[C@H](C)[C@H](OC)CN(C)C(=O)c2ccc(NC(=O)Nc3ccccc3)cc2OC[C@@H]1C	x	x	x	x	0	x
CC(NC(=O)CN1c2cccc3cccc(c23)S1(=O)=O)c1ccc(S(N)(=O)=O)cc1 (stereo not drawn)	2	-2	-18	3	56*	1
Cc1ccc(C(=O)NC2CCS(=O)(=O)C2)cc1S(=O)(=O)N1CCCCC1 (stereo not drawn)	1	-3	-2	4	-2	25*
CCC(Cc1ccccc1)NCc1c(C(=O)O)c(C)n(Cc2ccccc2)c1C (stereo not drawn)	-9	-1	-10	5	4	30*
CCC(CC)C(=O)OCC(=O)Nc1cccc(S(=O)(=O)N(C)c2ccccc2)c1	4	4	-15	-4	x	0
N#Cc1ccsc1NC(=O)COC(=O)CCCSc1nc2ccccc2s1	1	8	5	-2	x	75*
COc1cc(C)nc(N(C)S(=O)(=O)c2ccccc2Cl)n1	12	9	21	-4	x	28*
CCn1c(CNC(=O)COc2ccc(C(C)C)cc2)nnc1SCC(=O)Nc1ccccc1C(C)C	-2	0	-15	0	x	-1
CCCOc1c(OC)cccc1C1CC(=O)Nc2cc(OC)c(OC)c(OC)c21 (stereo not drawn)	0	0	-17	2	x	-1
CCSCC1COC(c2cccn2Cc2ccc(C)cc2)=N1 (stereo not drawn)	-3	2	9	5	x	-1
CC(NC(=O)CCc1nnc(-c2ccc(-c3ccccc3)cc2)o1)c1nc2ccccc2[nH]1 (stereo not drawn)	-4	1	1	-2	2	23*
COC(=O)c1ccc(N)cc1O	0	0	4	-21	x	-2
N=C1S/C(=C\c2ccco2)C(=O)N1c1nccs1	3	0	13	8	37*	-1
COc1ccc(OCCN2CCC(C(=O)NC(c3ccccn3)c3ccccc3OC)CC2)cc1 (stereo not drawn)	2	-5	-8	2	49*	2
O=C(C[C@H]1C[C@@H]2c3cc(NC(=O)C4CCOCC4)ccc3O[C@@H]2[C@@H](CO)O1)NCc1ccc(Oc2ccccc2)cc1	x	x	x	x	2	x
CCc1ccc(Nc2ncc3c(n2)CC(C)(C)CC3=O)cc1	3	-5	11	0	3	42*
O=C1c2ccccc2C(=O)c2c1ccc1c(=O)n(C3CCCCC3)[nH]c21	-1	-4	14	15	1	-2
COc1ccccc1Sc1nc(-c2ccccc2)ncc1OC	4	-3	4	-2	-2	48*
Cc1ccc(C(=O)NC2CCS(=O)(=O)C2)cc1S(=O)(=O)N1CCOCC1 (stereo not drawn)	-3	4	5	-2	x	-1
Cc1n[nH]c(C)c1CCNC(=O)C1CCC(=O)N(CCc2cccc(F)c2)C1 (stereo not drawn)	-2	3	-4	5	-1	22*
SMILES	LEDGF integ inh	MBD2 DNA inh	TDP2 absorb	NSD2 HMT inh	CASP6 VEID inh	UHRF1 binding
O=S(=O)(NCc1ccccn1)c1ccc2ccccc2c1	-2	-2	0	-8	-2	-1
COCc1c(C(=O)N/N=C/c2ccc(C)o2)nnn1-c1nonc1N	0	0	9	23	-7	25*
CCCCNc1ccc(C(F)(F)F)cc1S(=O)(=O)NCCc1ccc(F)cc1	6	12	-1	x	1	23*
CC(=O)Nc1cc(OC(C)=O)c2nonc2c1OC(C)=O	39*	19*	98*	x	x	15
CC1CCN(S(=O)(=O)c2ccc3c(c2)c(=O)c(C(=O)N2CCCCC2)cn3C)CC1	-3	-2	-6	-1	x	73*
CCN(Cc1ccccc1)S(=O)(=O)c1c(N)n(C)c(=O)n(C)c1=O	3	13	-7	-1	3	30*
O=C(NC1CCN(Cc2ccccc2)CC1)c1ccccc1	-2	-4	5	-2	-5	-1
COC(=O)C1CCC(=S)N1C(=O)c1ccccc1 (stereo not drawn)	-1	-3	-22	11	11	27*
O=C(CCOc1ccccc1)N1CCN(S(=O)(=O)c2ccccc2F)CC1	0	-1	0	-2	48*	0
C[C@@H]1CN([C@H](C)CO)C(=O)c2cc(Br)cnc2O[C@H]1CN(C)CC1CCCC1	x	x	x	x	62*	x
C[C@@H]1CN([C@H](C)CO)S(=O)(=O)c2ccc(-c3ccccc3)cc2O[C@H]1CN(C)C(=O)CN(C)C	x	x	x	x	3	x
N#Cc1ccc(-c2ccc([C@@H]3[C@@H](CO)N4C(=O)CN(C(=O)C5CCC5)C[C@H]34)cc2)cc1	x	x	x	x	1	x
O=C1OC(Nc2ncccn2)c2ccccc21 (stereo not drawn)	0	-4	1	-6	x	-5
O=C(CSc1n[nH]c(-c2ccco2)n1)Nc1ccccc1F	0	-3	-13	2	46*	-3
COc1ccc(CCC(=O)Nc2c(-c3ccc(N(C)C)cc3)[nH][nH]c2=O)cc1	28*	12	60*	x	9	17
O=C(O)CNC(=O)c1ccc(N2CCOCC2)cc1[N+](=O)[O-]	-5	0	-7	0	-3	-3
Cc1cc(C)nc(NCC(O)CNc2ccccc2Cl)n1 (stereo not drawn)	-1	9	15	-1	x	23*
O=C(CNS(=O)(=O)c1ccccc1)N1CCCC1	7	13	5	-4	-1	21*
CCCNC(=O)N1C[C@@H]2[C@H](c3ccccc31)[C@@H](CO)N2CC1CCCCC1	x	x	x	x	2	x
COc1ccc2cc3[n+](cc2c1OC)CCc1cc2c(cc1-3)OCO2	0	-15	-6	x	13	23*!
